Two compounds from ChEMBL document CHEMBL1154253, “Synthesis and serotonin transporter activity of sulphur-substituted alpha-alkyl phenethylamines as a new class of anticancer agents” (Eur J Med Chem, 2009) can be followed below.

Data set [1] deals with HL-60. Briefly: Induction of apoptosis in human HL60 cells at 10 to 50 uM after 24 hrs by annexin V-propidium iodide staining-based FACS analysis. Type of data set: functional.
Data set [2] addresses Sodium-dependent serotonin transporter (Rattus norvegicus, UniProt P31652). As to the kind of experiment: Inhibition of [3H]5-HT reuptake at rat SERT expressed in HEK293 cells after 2 mins by liquid scintillation counting. In kind it is cell-based.
A further data set relates to MDA-MB-231. Briefly: Antiproliferative activity against human MDA-MB-231 cells at 50 uM after 24 hrs by alamar blue assay. Type of data set: functional. The procedure, abridged:
(§1)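 Alamar Blue viability: 1–5 × 10⁴ cells/well seeded, drug-treated for the stated time, then 10 µl Alamar Blue added and incubated 4–6 h at 37 °C in the dark. Fluorescence read at ex 544/em 590 nm, medium-only background subtracted, untreated cells = 100% viability. Taxol 10 µM as positive control. Mean ± S.E.M. of six points (triplicate on two independent days).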

The nature of data set [3]: Induction of apoptosis in human MUTU-I cells at 10 to 50 uM after 24 hrs by annexin V-propidium iodide staining-based FACS analysis. Type of data set: functional.
Another data set relates to SH-SY5Y. Briefly: Cytotoxicity against human SH-SY5Y cells after 48 hrs by neutral red assay. Type of data set: functional, cell-based.
The nature of data set [4]: Antiproliferative activity against […] cells at 50 uM after 24 hrs by alamar blue assay. In kind it is functional, 4T1. An outline of the steps:
as §1

The test system of data set [5] is MCF7. Briefly: Antiproliferative activity against human MCF7 cells at 50 uM after 24 hrs by alamar blue assay. In kind it is functional. An outline of the steps:
as §1

The subject of the next data set is HEK293. As to the kind of experiment: Cytotoxicity against human HEK293 cells after 48 hrs by neutral red assay. In kind it is cell-based. The settings on record: HEK293, 48 h, read-out: pEC50 (converted). An outline of the steps: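 Neutral Red uptake: 5 × 10⁴ cells/well grown 24–36 h to sub-confluence, then treated 48 h. Cells incubated 3 ± 1 h with NR dye, washed and solubilised in 50% ethanol–1% acetic acid, and absorbance read at 540 nm (690 nm background). Viability given as % of vehicle-treated cells. pEC50 obtained by sigmoidal regression (Hill slope 1) using 4 concentrations in triplicate on two independent days. SERT-line values compared with parental HEK293 by two-way ANOVA with Bonferroni test. Sodium azide 30 mM and Triton-X 2% as positive controls.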

Data set [6] can be described thus: Cytotoxicity against human PBMC assessed as cell viability at 50 uM after 24 hrs by alamar blue assay. In kind it is cell-based. The settings on record: read-out: Activity. The procedure, abridged:
(§2)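 PBMCs from a healthy donor, separated on Ficoll and resuspended in IMDM with FCS and penicillin/streptomycin. Seeded at 1–5 × 10⁴ cells/200 µl and treated 24 h. Alamar Blue added, fluorescence read at ex 544/em 590 nm, background subtracted, untreated cells = 100% viability. Mean + S.E.M.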

The test system of data set [7] is DG-75. Briefly: Induction of apoptosis in human DG75 cells after 72 hrs by annexin V-propidium iodide staining-based FACS analysis. The settings on record: DG-75, 72 h. In kind it is functional, cell-based.
Data set [8] in a line: Antiproliferative activity against human MUTU-I cells at 50 uM after 24 hrs by alamar blue assay. In kind it is functional. An outline of the steps:
as §1

Data set [9] is described as follows: Antiproliferative activity against human MUTU-I cells assessed as cell viability at 50 uM after 24 hrs by alamar blue assay. In kind it is functional. To be noted: read-out: Activity. The procedure, abridged: as §1
For data set [10], the system named is DG-75. Briefly: Induction of apoptosis in human DG75 cells at 50 uM after 72 hrs by annexin V-propidium iodide staining-based FACS analysis. In kind it is functional.
For data set [11], the system named is PBMC. Briefly: Cytotoxicity against human PBMC at 10 uM after 24 hrs by alamar blue assay. Type of data set: cell-based. The procedure, abridged: as §2
Data set [12] has as its system DG-75. Briefly: Antiproliferative activity against human DG75 cells assessed as cell viability at 50 uM after 72 hrs by alamar blue assay. The settings on record: DG-75, 72 h, read-out: Activity. Type of data set: functional. The procedure, abridged: as §1
The nature of data set [13]: Induction of apoptosis in human MUTU-I cells after 24 hrs by annexin V-propidium iodide staining-based FACS analysis. In kind it is functional, cell-based.
Data set [14] deals with DG-75. Briefly: Induction of apoptosis in human DG75 cells at 10 to 50 uM after 72 hrs by annexin V-propidium iodide staining-based FACS analysis. Type of data set: functional.
The test system of data set [15] is DG-75. As to the kind of experiment: Antiproliferative activity against human DG75 cells at 50 uM after 72 hrs by alamar blue assay. In kind it is functional. An outline of the steps: as §1
In data set [16] the test system is HL-60. Briefly: Induction of apoptosis in human HL60 cells after 24 hrs by annexin V-propidium iodide staining-based FACS analysis. In kind it is functional, cell-based. To be noted: HL-60, 24 h.
The subject of data set [17] is MCF7. Briefly: Antiproliferative activity against human MCF7 cells assessed as cell viability at 50 uM after 24 hrs by alamar blue assay. In kind it is functional. To be noted: MCF7, 24 h, read-out: Activity. The procedure, abridged:
as §1

The subject of data set [18] is HL-60. As to the kind of experiment: Induction of apoptosis in human HL60 cells at 50 uM after 24 hrs by annexin V-propidium iodide staining-based FACS analysis. In kind it is functional.
Data set [19] in a line: Induction of apoptosis in human MUTU-I cells at 50 uM after 24 hrs by annexin V-propidium iodide staining-based FACS analysis. In kind it is functional.
Data set [20] concerns PBMC. Briefly: Cytotoxicity against human PBMC at 50 uM after 24 hrs by alamar blue assay. In kind it is cell-based. An outline of the steps: as §2

Some results are limits rather than exact numbers.

Chain of Sodium-dependent serotonin transporter (P31652 whole entry): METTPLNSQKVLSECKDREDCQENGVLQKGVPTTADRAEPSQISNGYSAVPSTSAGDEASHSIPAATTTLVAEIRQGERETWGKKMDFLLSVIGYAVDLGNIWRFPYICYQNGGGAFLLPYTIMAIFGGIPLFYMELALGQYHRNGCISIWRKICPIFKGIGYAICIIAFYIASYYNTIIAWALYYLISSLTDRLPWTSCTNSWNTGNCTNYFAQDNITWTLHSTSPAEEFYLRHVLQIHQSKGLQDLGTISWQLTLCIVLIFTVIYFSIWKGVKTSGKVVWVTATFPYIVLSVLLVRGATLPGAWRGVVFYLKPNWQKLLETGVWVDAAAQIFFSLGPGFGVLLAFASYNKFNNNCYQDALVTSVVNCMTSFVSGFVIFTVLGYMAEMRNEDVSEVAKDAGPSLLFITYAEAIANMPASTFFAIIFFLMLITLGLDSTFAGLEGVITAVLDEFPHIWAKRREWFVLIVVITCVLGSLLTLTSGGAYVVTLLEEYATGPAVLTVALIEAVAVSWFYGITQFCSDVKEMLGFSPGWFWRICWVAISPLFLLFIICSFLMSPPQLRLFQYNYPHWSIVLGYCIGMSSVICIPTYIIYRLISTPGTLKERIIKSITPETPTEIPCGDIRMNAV

In the case of `CC(N)Cc1ccc(Sc2ccccc2)cc1` (configuration not stated), the Activity amounted to 40% with HL-60 [1]; 90% with MDA-MB-231; 40% in [3]; 90% in data set [4]; 40% with MCF7 [5]; 90% in [8]. The Activity in the data set on DG-75 [10] is reported as 40%; in the data set on PBMC [11], “Non-toxic”; in the data set on DG-75 [14], 40%; in the data set on DG-75 [15] it was 90%. The compound further yielded an IC50 in [2] of 14.3 µM. The EC50 in the data set with SH-SY5Y (read-out: EC50) was 1 µM; in the data set with SH-SY5Y (read-out: pEC50 (converted)) it was 13.2 µM; with HEK293, 2.75 µM; with DG-75 [7], 23.7 µM; in data set [13] it was 14.2 µM; in the data set with HL-60 [16] it was 19.6 µM. Also, the viability at 24 h, 50 µM in [6] came to 50%. The viability at 50 µM is 10% in data set [9], 10% in the data set on DG-75 [12] and less than 10% in the data set on MCF7 [17].

In [2], `CCC(N)c1ccc(SC)cc1` (configuration not stated) registered an IC50 of more than 25 µM. For the same compound, the Activity with HL-60 [18] is on record as 40%; in [19], 40%; with DG-75 [10], 40%; with PBMC [11] it was “Non-toxic”; in the data set on PBMC [20], “Non-toxic”. Also, the EC50 in the data set with SH-SY5Y (read-out: pEC50 (converted)) was 19.5 µM; in the data set with HEK293, 3.16 µM; in the data set with DG-75 [7] it was 33.8 µM; in data set [13], 21 µM; in the data set with HL-60 [16], 29.5 µM.
